Tested on: MS2 coat protein
Assay: apparent Kd, MS2 coat protein; higher = weaker binding; RNA-MaP array; FMN 200 µM where present
How it was run: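 Each design was made on Illumina sequencing-chip clusters by stalled E. coli RNA polymerase and titrated with SNAP-549-labelled MS2 coat protein from 0.7 or 1.5 nM, doubling to 3 µM, in the absence and then the presence of constant ligand. The buffer was 100 mM Tris-HCl pH 7.5, 80 mM KCl, 4 mM MgCl2, BSA, DTT, yeast tRNA and Tween-20. The apparent Kd is the median of filtered per-cluster fits of binding curves, with green signal normalised to red-channel RNA signal and control-cluster median Fmax.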

[1] = designed as: OFF switch for flavin mononucleotide, no ligand
[2] = ligand present: flavin mononucleotide, designed as: OFF switch for flavin mononucleotide
[3] = designed as: ON switch for flavin mononucleotide, no ligand
[4] = ligand present: flavin mononucleotide, designed as: ON switch for flavin mononucleotide

Sequence	apparent Kd [1]	apparent Kd [2]	apparent Kd [3]	apparent Kd [4]
UUUGAUUAUGUGAGGAUAUACUGUUUGUAUUGAUUGUAGAAGGUACAUGAGGAUCACCCAUGUUUUGUAUUUAU	18.6 nM	19.4 nM		
UUACUCAUGUAAGGAUAUGCAGUCGUUUCGGCUGCAGAAGGUACUAUAAUACAUGAGGAUCACCCAUGUCUUUUUAAUUUUUAC			112 nM	41 nM
UUAUUGUGAGGAUAUCCAAUAUAUGACAUGAGGAUCACCCAUGUUUCCACUCGUACCUCCGGAGAAGGCACUUAUU	32.7 nM	29.4 nM		
GUGUACAGAGGAUAUACAAGAGGAGUUACGAAAGUAACUUCACAUGAGGAUCACCCAUGUAGAAGGCUGUACAC	24.6 nM	39.5 nM		
CAGGAAAUAGAGGAUAUAGGAGUCGAUAGACUCCUAGAAGGCUAUACAUGAGGAUCACCCAUGUGUCCUACCUG	16.7 nM	43 nM		
CUGACGUCAGGAUAUCUGAUGUCUAACUUCGGUUAGACAUCAGAGAAGGGACAUGAGGAUCACCCAUGUCAGAG	28.7 nM	23.1 nM		
GUCAGCUCGUGAGGAUAUACAACACUGCUUCGGCAGUGUAUGAAGAUCACAUGAGGAUCACCCAUGUAGAAGGCACGAGCUGAU	9.93 nM	176 nM		
UAUUAACACGAAGGAUAUGGUUACAUGAGGAUCACCCAUGUAUGUAUAUUGAUCUAGAUUUUUAACCAGAAGGUCGUGAGUAAA	50.8 nM	72.2 nM		
UCUCGUUUCGCAGGAUAUGCUGGUCGGUAAUAUACCGGCCACAUGAGGAUCACCCAUGUGCCACAGCAGAAGGGUGACACUAGA			634 nM	65.7 nM
GGACAUGUCGUUUACAUGAGGAUCACCCAUGUCGAUGGACAUGAGGAUAUCGAUACGAAUCGUAUCGAGAAGGCAUGCAUGUCC			42.8 nM	18.5 nM
GUAGGGUCAGGAUAUACGGGCGGAGGGAUGUAUUGUAGUUGGUAGAAGGGACAUGAGGAUCACCCAUGUAAGAA	29.7 nM	26.2 nM		
CCCUCACAUGAGGAUCACCCAUGUCCUAGCAGGUCAGGAUAUAGCCCGCAUCCGCUGCGGCUAGAAGGGACAGCUG			244 nM	105 nM
CCGGUAUAGGAGGAUAUAGGAGUCGAUAGACACCUAGAAGGCCUGACAUGAGGAUCACCCAUGUGUCCUUCCGG	19.6 nM	55.8 nM		
GGAUAGGACAGAGGAUAUACAUGCUAGAGAUACUAGCAAAAUUUCCUCACAUGAGGAUCACCCAUGUAGAAGGCUGUCCUAUCG	28.5 nM	673 nM		
UUCAGACAUGAGGAUCACCCAUGUGAGGAUAUGAUGCAGCAGUGGUCUACGCUGUGCAUCAGAAGGCACAUGUG	140 nM	32.7 nM		
GCAUGUAUAUAAGGAUAUGCAUCACUGAGAAAUUUAGUGAGGAAGAUCACAUGAGGAUCACCCAUGUAGAAGGUAUAUACGUGC	8.23 nM	53.2 nM		
CGUGUCGCAUGAGGAUAUGGUCAGCUUUGCUGACCAGAAGGCAUGUCAAUAGACAUGAGGAUCACCCAUGUAGUAAAGACACGA			416 nM	33.9 nM
UGUCUGAGCAGAGGAUAUUACAUGAGGAUCACCCAUGUAUGAACCAAUAGCUGGAAACAGCAAUGUAAGAAGGCUGCUCCGACA	12.6 nM	199 nM		
CUUUAACACCAGAAGGACAUGAGGAUCACCCAUGUAGGAUAUGGGACUCCUAGUAGGCAUAUUGUGCUUCCGGUAGGACAAGGA			478 nM	62.2 nM

Sequence	apparent Kd [1]	apparent Kd [2]	apparent Kd [3]	apparent Kd [4]
UUAAAAGUGACAUGAGGAUCACCCAUGUGAAUUAGUAGUAGCAGAAGGCACGUGGGAAGACCAAGUGAGGAUAUGUAGCUUUAA			515 nM	44 nM
GCUGCAUAGGCAGGAUAUGCAAUAAUUUGAAUAAAAUAUAACAAAUUAACAUGAGGAUCACCCAUGUAGAAGGGCCUGUGCAGU	17.5 nM	19.4 nM		
UAUAUUAACAAGAAGGCUAACAUGAGGAUCACCCAUGUUGUACAUGGAUAUAGAGGAUAUUGCUAAUAAUUAUUUAUCAUAAUU	20.4 nM	18.3 nM		
UUAAUUAUACAAGGAUAUCUAUUGUAGUUUCGACUGACAUGAGGAUCACCCAUGUAAAUAUGUUAAGAGAAGGUGUAUUUUAAA			56.8 nM	40.4 nM
AUCAUUCGUGUAGGAUAUGCGUGACGAAGUCAUGCAGAAGGACAUGAGGAUCACCCAUGUCUUUCUCGAGCUGUAGCUCGAGGA	23.9 nM	156 nM		
CGCUAGUCAGGAUAUACGAACAUGUCACCAGACGUGAAGGGACAUGAGGAUCACCCAUGUAGAAGGGACUAGCA	90.5 nM	267 nM		
UUUUACCAAGGAUAUACAUUUUUUUUAUUAUUUUCAUUAUAACAUGAGGAUCACCCAUGUAGAAGGUGGAUUUU	54 nM	47.9 nM		
AGAAAGUCAGGAUAUCGAAGGUAGUGGAGAGGAGUGUGGUACGAGAAGGGACAUGAGGAUCACCCAUGUAGGAG	34.1 nM	31.4 nM		
GGGAGACAUGAGGAUCACCCAUGUGAAAACGUGUGAGGAUAUGAAUGGAAACCAUACUGUUCAGAAGGCACUUGUC			89.7 nM	36.6 nM
CGCUACGUUUCGUAGCAGUGUCAUCGAGAAGGCCCUGACAUGAGGAUCACCCAUGUUAAAACAUGGGAGGAUAUCGAUGAUACA			11.7 nM	4.87 nM
AAAAGCUCAGGAUAUACGGUCUGUUGUUGAGAAAUAAAAAAACAUGAGGAUCACCCAUGUAGAAGGGAGCGAAA	79.5 nM	160 nM		
GCAUCACAUGAGGAUCACCCAUGUCUUCGGAGCGGAGGAUAUGGUCACUGUAAACAGUGGCCAGAAGGCUGGAUGC				25.5 nM
GGCCCGCGCGUGAGGAUAUGCUGAUCCCAGGAUUAGCAGAAGGCACAUGAGGAUCACCCAUGUCCAACUUGUCU	32.6 nM	57 nM		
UUUAAUUUGUAGAAGGACGACUAUUAAUAUUUCGUAGGAUAUACUAUUUACAUGAGGAUCACCCAUGUUUAAAUGGAACAAUGU	8.35 nM	12.4 nM		
AGUUAAUAUCGAGGAUAUCCUCAUAAACAUGAGGAUCACCCAUGUUAACAUGGAGAAGGCGAUAUUAACAGCAUGUUACAUGCA			268 nM	20.2 nM
GCGUCAGAAUUAAUUGUGACAUACAGAAGGCAAUAUUAAGGUUAAGACAUGAGGAUCACCCAUGUUGAGGAUAUGUAGUGACGC	8.9 nM	15.8 nM		
CAGCACAUGAGGAUCACCCAUGUGCAUCCAUCAUGUGCCGUGCAGGAUAUAGACCGCCGUCCAGUCUAGAAGGGCACCGAUGAC	159 nM	75.1 nM		
UAAUAUUUAUGAUAUUAUUACAGUAGAAGGCUAUACAUGUGGAUACAUGAGGAUCACCCAUGUAUAGAGGAUAUAUACAUAUAU	964 nM	351 nM		

Reference: the EternaBench riboswitch data
